Assay results as given in ChEMBL document CHEMBL4270642, “Boronic ester-linked macrocyclic lipopeptides as serine protease inhibitors targeting Escherichia coli type I signal peptidase” (Eur J Med Chem, 2018).
≈ marks a conversion by molar mass, not a printed value.

Tests used:
[1] = target: Signal peptidase I (Escherichia coli K-12) (UniProt P00803); assay: Inhibition of Escherichia coli type 1 signal peptidase lepB assessed as residual activity at 2.5 uM preincubated for 10 mins followed by Dabcyl-VGGTATAYGAFSRPGLE-(EDANS)-OH substrate addition measured after 2 hrs by FRET based assay (reference value: 100%)
Sequence of Signal peptidase I (Escherichia coli K-12) (P00803 whole entry): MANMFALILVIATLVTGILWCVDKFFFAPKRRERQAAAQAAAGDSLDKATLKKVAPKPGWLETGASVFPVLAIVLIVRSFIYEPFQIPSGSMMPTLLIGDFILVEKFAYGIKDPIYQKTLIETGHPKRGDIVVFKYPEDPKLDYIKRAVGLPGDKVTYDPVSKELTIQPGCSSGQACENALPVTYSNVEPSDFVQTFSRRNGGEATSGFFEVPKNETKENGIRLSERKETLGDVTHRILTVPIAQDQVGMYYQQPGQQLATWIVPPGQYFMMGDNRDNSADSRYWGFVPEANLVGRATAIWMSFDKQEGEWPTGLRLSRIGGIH
Summary of the method: (§1)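 EcLepB (about 50 nM estimated) preincubated 10 min with compound. Reaction started with Dabcyl/EDANS FRET peptide at 8 µM final (Km 20 µM). Fluorescence followed continuously at 535 nm, 22 °C, for 2 h. Cleavage rates plotted against inhibitor concentration; IC50 from non-linear regression of sigmoidal dose-response curves.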

Signal peptidase I = Signal peptidase I (Escherichia coli K-12, UniProt P00803); assay: Inhibition of Escherichia coli type 1 signal peptidase lepB preincubated for 10 mins followed by Dabcyl-VGGTATAYGAFSRPGLE-(EDANS)-OH substrate addition measured after 2 hrs by FRET based assay; summary of the method: as §1
Sequence of Signal peptidase I (P00803 whole entry): as above

[2] = target: Signal peptidase I (Escherichia coli K-12) (UniProt P00803); assay: Inhibition of Escherichia coli type 1 signal peptidase lepB assessed as residual activity at 0.0024 uM preincubated for 10 mins followed by Dabcyl-VGGTATAYGAFSRPGLE-(EDANS)-OH substrate addition measured after 2 hrs by FRET based assay (reference value: 100%); summary of the method: as §1
Escherichia coli [3] = assay: Antibacterial activity against tolC deficient Escherichia coli CH3130 after 16 to 20 hrs by broth microdilution method; type: functional
Summary of the method: (§2)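 Broth microdilution in cation-adjusted Mueller-Hinton II per EUCAST/CLSI; two-fold compound series 64 down to 0.25 µg/mL final. Inoculum from fresh colonies (non-selective agar, 18-24 h, 35 ± 2 °C), adjusted to 0.5 McFarland, diluted to about 5 × 10^5 CFU/mL final. Static incubation 16-20 h at 35 ± 2 °C; MIC read visually as complete growth inhibition against medium-only wells.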

Pseudomonas aeruginosa [4] = assay: Antibacterial activity against efflux defective Pseudomonas aeruginosa PAO750 after 16 to 20 hrs by broth microdilution method; type: functional; summary of the method: as §2
[5] = target: Signal peptidase I (Escherichia coli K-12) (UniProt P00803); assay: Inhibition of Escherichia coli type 1 signal peptidase lepB assessed as residual activity at 1.25 uM preincubated for 10 mins followed by Dabcyl-VGGTATAYGAFSRPGLE-(EDANS)-OH substrate addition measured after 2 hrs by FRET based assay (reference value: 100%); summary of the method: as §1
[6] = target: Signal peptidase I (Escherichia coli K-12) (UniProt P00803); assay: Inhibition of Escherichia coli type 1 signal peptidase lepB assessed as residual activity at 0.0098 uM preincubated for 10 mins followed by Dabcyl-VGGTATAYGAFSRPGLE-(EDANS)-OH substrate addition measured after 2 hrs by FRET based assay (reference value: 100%); summary of the method: as §1
[7] = target: Signal peptidase I (Escherichia coli K-12) (UniProt P00803); assay: Inhibition of Escherichia coli type 1 signal peptidase lepB assessed as residual activity at 0.0049 uM preincubated for 10 mins followed by Dabcyl-VGGTATAYGAFSRPGLE-(EDANS)-OH substrate addition measured after 2 hrs by FRET based assay (reference value: 100%); summary of the method: as §1
Acinetobacter baumannii = assay: Antibacterial activity against Acinetobacter baumannii ATCC 19606 after 16 to 20 hrs by broth microdilution method; type: functional; conditions: ATCC 19606 = CIP 70.34 = JCM 6841; summary of the method: as §2
Pseudomonas aeruginosa [8] = assay: Antibacterial activity against Pseudomonas aeruginosa PAO1 after 16 to 20 hrs by broth microdilution method; type: functional; summary of the method: as §2
[9] = target: Signal peptidase I (Escherichia coli K-12) (UniProt P00803); assay: Inhibition of Escherichia coli type 1 signal peptidase lepB assessed as residual activity at 0.3125 uM preincubated for 10 mins followed by Dabcyl-VGGTATAYGAFSRPGLE-(EDANS)-OH substrate addition measured after 2 hrs by FRET based assay (reference value: 100%); summary of the method: as §1
Escherichia coli [10] = assay: Antibacterial activity against Escherichia coli ATCC 25922 after 16 to 20 hrs by broth microdilution method; type: functional; summary of the method: as §2
Klebsiella pneumoniae = assay: Antibacterial activity against Klebsiella pneumoniae ATCC 13883 after 16 to 20 hrs by broth microdilution method; type: functional; summary of the method: as §2
[11] = Hemolytic activity in human RBC at 100 uM after 45 mins by spectrophotometric method relative to control; type: ADME, cell-based, Erythrocyte; conditions: red blood cells (erythrocytes), read-out: Activity
Summary of the method: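 Heparinized human blood; red cells washed three times in Tyrode buffer pH 7.4. Compound at 100 µM final with 1% DMSO and 50% RBC, shaken (250 rpm) 45 min at 37 °C. Cells pelleted (1000 × g, 10 min); supernatant haemoglobin at 540 nm. Percent lysis relative to buffer-only and 2% Triton X-100 controls.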

[12] = target: Signal peptidase I (Escherichia coli K-12) (UniProt P00803); assay: Inhibition of Escherichia coli type 1 signal peptidase lepB assessed as residual activity at 10 uM preincubated for 10 mins followed by Dabcyl-VGGTATAYGAFSRPGLE-(EDANS)-OH substrate addition measured after 2 hrs by FRET based assay (reference value: 100%); summary of the method: as §1
[13] = target: Signal peptidase I (Escherichia coli K-12) (UniProt P00803); assay: Inhibition of Escherichia coli type 1 signal peptidase lepB assessed as residual activity at 0.1563 uM preincubated for 10 mins followed by Dabcyl-VGGTATAYGAFSRPGLE-(EDANS)-OH substrate addition measured after 2 hrs by FRET based assay (reference value: 100%); summary of the method: as §1
[14] = target: Signal peptidase I (Escherichia coli K-12) (UniProt P00803); assay: Inhibition of Escherichia coli type 1 signal peptidase lepB assessed as residual activity at 0.0391 uM preincubated for 10 mins followed by Dabcyl-VGGTATAYGAFSRPGLE-(EDANS)-OH substrate addition measured after 2 hrs by FRET based assay (reference value: 100%); summary of the method: as §1
[15] = target: Signal peptidase I (Escherichia coli K-12) (UniProt P00803); assay: Inhibition of Escherichia coli type 1 signal peptidase lepB assessed as residual activity at 0.0195 uM preincubated for 10 mins followed by Dabcyl-VGGTATAYGAFSRPGLE-(EDANS)-OH substrate addition measured after 2 hrs by FRET based assay (reference value: 100%); summary of the method: as §1
[16] = target: Signal peptidase I (Escherichia coli K-12) (UniProt P00803); assay: Inhibition of Escherichia coli type 1 signal peptidase lepB assessed as residual activity at 0.0781 uM preincubated for 10 mins followed by Dabcyl-VGGTATAYGAFSRPGLE-(EDANS)-OH substrate addition measured after 2 hrs by FRET based assay (reference value: 100%); summary of the method: as §1
[17] = target: Signal peptidase I (Escherichia coli K-12) (UniProt P00803); assay: Inhibition of Escherichia coli type 1 signal peptidase lepB assessed as residual activity at 0.625 uM preincubated for 10 mins followed by Dabcyl-VGGTATAYGAFSRPGLE-(EDANS)-OH substrate addition measured after 2 hrs by FRET based assay (reference value: 100%); summary of the method: as §1
[18] = target: Signal peptidase I (Escherichia coli K-12) (UniProt P00803); assay: Inhibition of Escherichia coli type 1 signal peptidase lepB assessed as residual activity at 0.0012 uM preincubated for 10 mins followed by Dabcyl-VGGTATAYGAFSRPGLE-(EDANS)-OH substrate addition measured after 2 hrs by FRET based assay (reference value: 100%); summary of the method: as §1
Staphylococcus aureus = assay: Antibacterial activity against Staphylococcus aureus ATCC 29213 after 16 to 20 hrs by broth microdilution method; type: functional; summary of the method: as §2
Escherichia coli [19] = assay: Antibacterial activity against Escherichia coli D22 CGSG 5163 harboring Ips mutant after 16 to 20 hrs by broth microdilution method; type: functional
Summary of the method: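 Broth microdilution in cation-adjusted Mueller-Hinton II broth, following EUCAST and CLSI guidelines. Two-fold series at final concentrations 64 down to 0.25 µg/mL, with medium-only and growth controls. Inoculum from fresh colonies (18-24 h, 35 °C ± 2 °C) adjusted to 0.5 McFarland, final ≈5 × 10^5 CFU/mL. Plates incubated unshaken 16-20 h at 35 °C ± 2 °C. MIC read visually as complete inhibition of growth.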

HepG2 = assay: Cytotoxicity against human HepG2 cells after 72 hrs by FMSA; type: cell-based; conditions: HepG2, 72 h
Summary of the method: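 HepG2 (ATCC) grown in EMEM with 10% FBS, pen/strep, 2 mM L-glutamine, used up to 20 passages. Seeded at 1000 cells/well, cultured overnight, then dosed acoustically from DMSO stocks. Eight two-fold dilutions in duplicate from top 64 or 32 µM; 72 h at 37 °C, 5% CO2. Fluorescein diacetate hydrolysis read at ex 485/em 530 nm; IC50 by non-linear regression.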

[20] = target: Signal peptidase I (Escherichia coli K-12) (UniProt P00803); assay: Inhibition of Escherichia coli type 1 signal peptidase lepB assessed as residual activity at 5 uM preincubated for 10 mins followed by Dabcyl-VGGTATAYGAFSRPGLE-(EDANS)-OH substrate addition measured after 2 hrs by FRET based assay (reference value: 100%); summary of the method: as §1

Row | Compound | Activity [1] [%] | IC50 (Signal peptidase I) [µM] | Activity [2] [%] | MIC (Escherichia coli [3]) [mg/L] | MIC (Pseudomonas aeruginosa [4]) [mg/L] | Activity [5] [%] | Activity [6] [%] | Activity [7] [%] | MIC (Acinetobacter baumannii) [mg/L] | MIC (Pseudomonas aeruginosa [8]) [mg/L] | Activity [9] [%] | MIC (Escherichia coli [10]) [mg/L] | MIC (Klebsiella pneumoniae) [mg/L] | hemolysis at 0.75 h, 100 µM [11] [%] | Activity [12] [%] | Activity [13] [%] | Activity [14] [%] | Activity [15] [%] | Activity [16] [%] | Activity [17] [%] | further results
1 | CCCCCCC#Cc1cncc(C(=O)N[C@@H](CCCN)C(=O)N[C@H](C(=O)N[C@@H](C)C(=O)N[C@H]2Cc3cn(nn3)CCO[C@@H]3C[C@@H]4OB(O[C@@H]4C3)[C@H](C)NC2=O)[C@@H](C)O)c1 | 8.2 | 0.041 | 93.6 | 64 (≈ 76.7 µM) | > 64 | 7.9 | 82.7 | 91 | > 64 | > 64 | 13.4 | > 64 | > 64 | 0.01 | -1.2 | 10.6 | 53.7 | 75.2 | 26.8 | 13 | Activity [18]: 106%; MIC (Staphylococcus aureus): 32 mg/L (≈ 38.3 µM); MIC (Escherichia coli [19]): > 64 mg/L; IC50 (HepG2): > 64 µM; Activity [20]: 2.3%
2 | CCCCCCc1ccc(-c2c[nH]c3ccc(C(=O)N[C@@H](CCCN)C(=O)N[C@H](C(=O)N[C@@H](C)C(=O)N[C@H]4Cc5cn(nn5)CCO[C@@H]5C[C@@H]6OB(O[C@@H]6C5)[C@H](C)NC4=O)[C@@H](C)O)cc23)cc1 | 2.9 | 0.225 | 108 | 32 (≈ 34.6 µM) | 64 (≈ 69.2 µM) | 8.1 | 98.5 | 99.5 | 64 (≈ 69.2 µM) | 64 (≈ 69.2 µM) | 42.8 | 32 (≈ 34.6 µM) | 64 (≈ 69.2 µM) | 2.8 | -19.8 | 58.5 | 94.2 | 101 | 78.1 | 20.4 | Activity [18]: 106%; MIC (Staphylococcus aureus): 16 mg/L (≈ 17.3 µM); MIC (Escherichia coli [19]): 16 mg/L (≈ 17.3 µM); IC50 (HepG2): 23.7 µM; Activity [20]: -6.8%
3 | C[C@@H]1NC(=O)[C@@H](NC(=O)[C@H](C)NC(=O)[C@@H](NC(=O)[C@H](CCCN)NC(=O)c2ccc(=O)n(-c3ccccc3)c2)[C@@H](C)O)Cc2cn(nn2)CCO[C@@H]2C[C@@H]3OB1O[C@@H]3C2 | 42.8 | 1.66 | 82.4 | > 64 | > 64 | 62.1 | 101 | 97.5 | > 64 | > 64 | 69.5 | > 64 | > 64 | 0.04 | 10.4 | 105 | 91.6 | 104 | 100 | 66.9 | Activity [18]: 84.6%; MIC (Staphylococcus aureus): > 64 mg/L; MIC (Escherichia coli [19]): > 64 mg/L; IC50 (HepG2): > 64 µM; Activity [20]: 26.8%
